SENP8 block-1: SENP8 protease inhibition | Q96LD8 | purified SENP8, Z-RLRGG-aminoluciferin cleavage, luminescence | inhibition, % at 10 µM | 330,000 compounds, 1.2% hits; in the data active = inhibition above about 50%
SENP1 FRET inh: SENP1 (human) catalytic domain inhibition. Q9P0U3. recombinant SENP1 catalytic domain, CyPet-SUMO1-YPet FRET cleavage. inhibition, % at 10 µM. 360,000 compounds, 0.21% hits. AID 624204;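 active = inhibition at least 30% at 10 µM, raw YFP signal under a set limit, fluorescence ratio 0.5 to 1.5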;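 also: 0% = enzyme with DMSO and 100% = no enzyme wells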
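Material – human SENP1 catalytic domain · Input – SENP1 enzyme, 20 pM final · Compound dosing – single concentration of 10 µM compound, 0.5% DMSO final · Timing – enzyme reaction for 50 min at room temperature, dark · Measured by – FRET fluorescence in CFP and YFP emission channels · Control set – no-enzyme wells low, DMSO-plus-enzyme wells high control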
SENP7 inh: SENP7 protease inhibition. recombinant SENP7, Z-RLRGG-aminoluciferin luminescence, 40 min. inhibition, % at 5 µM. 330,000 compounds, 1.5% hits;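 active = inhibition above about 50% at the single test dose, limit read from the data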;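 also: plate controls were DMSO with enzyme for no effect and no enzyme buffer wells for full effect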
HSP90 inh: inhibitors of HSP90 luciferase refolding in rabbit reticulocyte lysate. AID 1789. 290,000 compounds, 0.91% hits. inhibition, % at 5.6 µM. luciferase refolding luminescence, 3 h;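 active = inhibition above the screen-wide mean plus 3 SD, computed separately per campaign, cut at about 16% in these data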;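 also: 0% = DMSO wells and 100% = 60 µM geldanamycin wells; inhibitors lower the luminescence because luciferase stays unfolded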
SENP6 inh: blocks the human protease SENP6; Q9GZR1; Recombinant SENP6 catalytic domain, aminoluciferin luminescence; inhibition, % at 10 µM; 330,000 compounds, 1.8% hits; AID 2599;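 active = inhibition above about 50% at the single tested dose, limit read from the data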;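 also: plate controls were DMSO wells with enzyme for no effect and DMSO wells lacking enzyme for full effect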
Target sequence (Q9GZR1 628-1112 limits assumed): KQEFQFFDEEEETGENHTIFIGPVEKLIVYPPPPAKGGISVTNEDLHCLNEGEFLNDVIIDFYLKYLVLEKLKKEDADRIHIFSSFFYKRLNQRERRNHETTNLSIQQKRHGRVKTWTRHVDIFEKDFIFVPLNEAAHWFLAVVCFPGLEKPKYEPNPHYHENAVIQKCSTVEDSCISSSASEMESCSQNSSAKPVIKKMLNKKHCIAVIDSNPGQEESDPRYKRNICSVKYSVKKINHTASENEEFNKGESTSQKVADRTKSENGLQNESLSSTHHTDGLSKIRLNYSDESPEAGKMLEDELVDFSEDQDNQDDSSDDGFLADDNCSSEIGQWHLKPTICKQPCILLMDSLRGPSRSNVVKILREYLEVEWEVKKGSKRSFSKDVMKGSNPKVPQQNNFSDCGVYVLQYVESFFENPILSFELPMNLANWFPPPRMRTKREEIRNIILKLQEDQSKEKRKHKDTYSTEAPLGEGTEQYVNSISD
SENP8 block-2: SENP8 (human) protease inhibition; Q96LD8; recombinant SENP8, Nedd8 substrate fluorescence; inhibition, % at 20 µM; 360,000 compounds, 0.64% hits; AID 602440; in the data active = inhibition mostly above about 40%, no sharp cut-off; inactive = mostly below about 27%
SENP8 inh conf: confirmation of human SENP8 protease inhibitors; shares compounds with SENP8 block-2; 1,400 compounds, 15% hits; purified SENP8, Nedd8-AMC/pro-Nedd8 cleavage fluorescence, 30 min; inhibition, % at 25 µM; in the data active = inhibition mostly above about 39%, no sharp cut-off; inactive = mostly below about 34%
* hit, by the source's call; i = inactive; . = not tested or not shown. Only some compounds are listed: those with a hit (about 2.9% of all), similar ones and a draw of the others.

SMILES | SENP8 block-1 | SENP1 FRET inh | SENP7 inh | HSP90 inh | SENP6 inh | SENP8 block-2 | SENP8 inh conf
O=C1C=C(c2ccccc2)C(c2ccccc2)C1 (stereo not given) | . | 1 | . | . | . | 0 | .
O=[N+]([O-])c1ccc(N/N=C/c2sc(N3CCOCC3)nc2-c2ccccc2)c(S(=O)(=O)Nc2ccccc2Cl)c1 | . | 35 | . | -3 | . | 46* | 30
OC(COc1cccc2ccccc12)CN1CCOCC1 (stereo not given) | . | -1 | . | . | . | 9 | .
O=C(/C=N/O)Nc1ccc2sc3ccccc3c2c1 | -22 | -1 | 6 | 1 | -14 | -6 | .
CC1(OC(=O)CCc2ccccc2)C(=O)C=C2C=C3CCCN3C=C2C1=O (stereo not given) | 7 | -12 | 5 | . | 8 | 55* | 43*
CCN(C(=O)N1CCOCC1)c1ccccc1C | 4 | 1 | 0 | -1 | 0 | 8 | .
CC1(C)C(=O)C=CC(=O)C(C)(C)C(=O)C=CC(=O)C(C)(C)C2=CC=C(O2)C(C)(C)C(=O)C=CC1=O | . | 7 | . | . | . | 48* | 12
Cc1oc2cc([N+](=O)[O-])c(O)c([N+](=O)[O-])c2c1C(=O)c1ccc(Cl)cc1 | 2 | 5 | 1 | 0 | -9 | 42* | 22
CCCCCC(=O)Nc1ccc(-c2csc(N)n2)cc1 | -6 | 1 | -1 | 0 | -11 | -6 | .
COc1ccc(OC)c(C2Nc3ccccc3NC3=C2C(=O)CC(C)(C)C3)c1 (stereo not given) | 5 | -2 | 9 | -3 | -18 | 0 | .
Cc1ccc(-n2c(=O)cc(N3CCCCCC3)[nH]c2=O)cc1 | -6 | 2 | 6 | 0 | -19 | 45* | 14
CCOc1ccc(OCCC(=O)N(CC(C)C)c2c(N)n(Cc3ccccc3)c(=O)[nH]c2=O)cc1 | . | -5 | . | . | . | -50 | .
Nc1c(C(=O)c2ccccc2)sc2nsc(SCCN3CCCC3)c12 | -8 | -39 | -3 | -1 | -12 | 44* | 13
Cc1cccc2c1cnn2C(=O)Nc1ccc(Br)cc1F | -3 | 0 | -4 | 0 | 8 | 14 | .
CCCCC[C@@H](C)N1C[C@@H](COCc2ccccc2)Oc2cc(N3CC[C@@H](N(C)C)C3)ccc2S1(=O)=O | . | 1 | . | . | . | -16 | .
Nc1cc(N)cc(C(=O)c2ccccc2)c1 | . | 1 | . | . | . | 43* | 77*
Cc1cc(C)nc(NNS(=O)(=O)c2ccc(F)c(Cl)c2)n1 | -2 | 3 | 3 | . | -9 | 36* | 14
O=C1CC(c2ccc(O)cc2)Oc2cc(O)ccc21 (stereo not given) | 15 | -15 | 8 | . | 11 | 51* | -14
CCOC(=O)c1ccc(N/C=C2/CCCC(C)C2=O)cc1 (stereo not given) | 3 | -4 | -9 | 12 | 14 | -61 | .
O=C(Nc1ccc(O)cc1)C1CC=CCC1 (stereo not given) | -2 | -2 | 2 | 8 | 5 | 41* | 49*
CC1CCCC/C1=N/Nc1ccc([N+](=O)[O-])cc1[N+](=O)[O-] (stereo not given) | -3 | 1 | -3 | 3 | 8 | 47* | -1
CCc1ccc(C(=O)NNc2ccccc2F)cc1 | 1 | 3 | 1 | -3 | -8 | 26* | 2
O=C(N/N=C/C=C/c1ccccc1)c1cc2c(ccc3ccccc32)o1 | 0 | -6 | 7 | -2 | 2 | i | .
CN(C)c1ccc(N=Cc2nc(-c3ccccc3)oc2O)cc1 | -12 | -21 | 32 | -2 | 7 | 40* | -6
COc1ccc(/C=N/n2c(C)nc3ccccc3c2=O)cc1 | -1 | 0 | -7 | 0 | -26 | 11 | .
SMILES | SENP8 block-1 | SENP1 FRET inh | SENP7 inh | HSP90 inh | SENP6 inh | SENP8 block-2 | SENP8 inh conf
COC(=O)CSc1nnc(CNc2ccc(OC)cc2)n1C | -1 | -3 | -4 | 1 | -9 | 69* | 0
Cc1cc2c(NC(=O)CC(C)(C)CC(=O)O)cccc2nn1 | 5 | 4 | 9 | -3 | 10 | 44* | 6
COC(=O)N/N=C/c1cc(N=Nc2ccccc2)ccc1O | 7 | 2 | 3 | -3 | 20 | 24 | .
Cc1cc(Cl)ccc1NC(=O)COC(=O)c1c(C)noc1C | -3 | 3 | 4 | . | 4 | 6 | .
CCOC(=O)CNC(=O)CSc1ncnc2c1cnn2-c1ccccc1 | 17 | 1 | 20 | 2 | 35 | -66 | .
O=C1CSC(c2ccccn2)N1c1ccc(Br)cc1 (stereo not given) | 4 | 3 | 0 | 3 | -5 | 12 | .
COc1cc2c(cc1OC)CN(C1CCC(C)CC1)CC2 (stereo not given) | -1 | -2 | 3 | -1 | -5 | -13 | .
CN1C(=O)[C@H]2[C@@H](c3ccccc3)N[C@]3(CCCN(Cc4ccc(F)cc4)C3=O)[C@H]2C1=O | . | 1 | . | . | . | -25 | .
CC1CN(N=Cc2ccc([N+](=O)[O-])o2)C(=N)O1 (stereo not given) | . | -2 | . | . | . | 48* | 29
CCSc1nnc(NC(NC(=O)c2ccco2)(C(F)(F)F)C(F)(F)F)s1 | 3 | 0 | -1 | -2 | 11 | 41* | 28
Cc1cc(O)c(C(C)C)cc1N=Cc1ccc([N+](=O)[O-])cc1 | . | 2 | . | . | . | 95* | 11
CNC(=O)c1c(NC(=O)C2=COCCO2)sc2c1CCN(C(=O)OC)C2 | -1 | 0 | -9 | . | -2 | -196 | .
COc1cccc(Nc2cc(N3CCOCC3)c3nonc3c2[N+](=O)[O-])c1 | -6 | -19 | -9 | -1 | 4 | 44* | 14
O=S(=O)(c1ccccc1C(F)(F)F)N1C=CC(C(F)(F)F)=NCC1 | . | 0 | . | 2 | . | 41* | 8
O=C(O)/C=C\C(=O)Nc1ccc(N2CCN(c3ccc(F)cc3)CC2)cc1 | -8 | 9 | -3 | 2 | 4 | 38* | 14
CC(C)CCNC(=O)C1(c2cccs2)CCOCC1 | -8 | 0 | -4 | -1 | 17 | 41* | 4
CCCC(=Nc1ccccc1)C1=C(O)C(C(=O)OC)C(C)(C)CC1=O (stereo not given) | -7 | 6 | 2 | 2 | -22 | 12 | .
CCn1c(C)nc2cc(C(=O)NNS(=O)(=O)c3ccccc3F)ccc21 | 5 | 2 | -1 | 0 | -12 | 42* | -8
COc1ccc(NCc2nnc(SCC(=O)Nc3ccccc3OC)o2)cc1 | 2 | 1 | -7 | 3 | -4 | 46* | 37

Assay outcomes deposited in PubChem by several laboratories.
